In ChEMBL document CHEMBL5380801, “Development of Substituted Phenyl Dihydrouracil as the Novel Achiral Cereblon Ligands for Targeted Protein Degradation” (J Med Chem, 2023):
Calls of active or inactive are those of the source. The rule behind the calls is not given here.

How the values were obtained:
[1] = system: MV4-11; experiment: Antiproliferative activity at human MV4-11 cells assessed as reduction in cell viability at upto 100 uM measured after 72 hrs by Alamar blue dye based analysis; assay type: functional
Summary of the method: (§1)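 MV4;11 cells (RPMI1640, 10% FBS, 1% Pen/Strep, 37 °C, 5% CO2, used within 20 passages) seeded at 5000–10000 cells/well, then given DMSO or compound at the indicated doses for 72 h. AlamarBlue then added; fluorescence read at ex 530–560 nm, em 590 nm. Signal normalized to DMSO-treated cells; IC50 calculated.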

[2] = Stability of the compound in HCl solution at pH 1.0 assessed as parent compound remaining at 100 uM measured after 24 hrs by HPLC analysis; assay type: physicochemical; details: read-out: Stability
Summary of the method: (§2)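 Incubated in buffer at the stated pH at 37 °C; percent parent remaining after 24 h. Ring-opening hydrolysis of the glutarimide or dihydrouracil monitored.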

[3] = Stability in human liver microsomes assessed as parent compound remaining measured after 0.5 hrs in presence of NADPH by LC-MS/MS analysis; assay type: ADME, Microsome; details: read-out: Stability
Summary of the method: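 Human liver microsome incubation; percent parent remaining reported after 0.5 h.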

[4] = Stability in human plasma assessed as parent compound remaining measured after 4 hrs in presence of NADPH by LC-MS/MS analysis; assay type: ADME, cell-free; details: read-out: Stability
Summary of the method: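 Human plasma incubation; percent parent remaining reported after 4.0 h.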

[5] = biological target: Protein cereblon/DNA damage-binding protein 1 (Homo sapiens, UniProt Q96SW2); experiment: Binding affinity to recombinant human CRBN/DDB1 assessed as dissociation constant incubated for 20 mins by fluorescence polarization assay; assay type: protein assay
Chain of Protein cereblon/DNA damage-binding protein 1 (Q96SW2 whole entry): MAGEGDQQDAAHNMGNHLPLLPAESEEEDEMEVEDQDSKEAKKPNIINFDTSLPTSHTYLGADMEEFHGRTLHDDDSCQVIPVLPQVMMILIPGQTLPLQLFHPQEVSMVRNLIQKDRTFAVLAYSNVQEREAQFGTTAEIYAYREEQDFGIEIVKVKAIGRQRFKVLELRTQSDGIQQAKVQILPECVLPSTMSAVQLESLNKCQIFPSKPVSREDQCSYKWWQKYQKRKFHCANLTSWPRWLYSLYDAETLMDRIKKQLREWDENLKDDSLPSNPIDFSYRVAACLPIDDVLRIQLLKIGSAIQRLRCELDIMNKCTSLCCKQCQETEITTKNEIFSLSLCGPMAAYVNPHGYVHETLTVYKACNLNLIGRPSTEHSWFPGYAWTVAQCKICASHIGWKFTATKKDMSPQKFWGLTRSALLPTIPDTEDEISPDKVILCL
Chain of Protein cereblon/DNA damage-binding protein 1 (Q16531 whole entry, further chain): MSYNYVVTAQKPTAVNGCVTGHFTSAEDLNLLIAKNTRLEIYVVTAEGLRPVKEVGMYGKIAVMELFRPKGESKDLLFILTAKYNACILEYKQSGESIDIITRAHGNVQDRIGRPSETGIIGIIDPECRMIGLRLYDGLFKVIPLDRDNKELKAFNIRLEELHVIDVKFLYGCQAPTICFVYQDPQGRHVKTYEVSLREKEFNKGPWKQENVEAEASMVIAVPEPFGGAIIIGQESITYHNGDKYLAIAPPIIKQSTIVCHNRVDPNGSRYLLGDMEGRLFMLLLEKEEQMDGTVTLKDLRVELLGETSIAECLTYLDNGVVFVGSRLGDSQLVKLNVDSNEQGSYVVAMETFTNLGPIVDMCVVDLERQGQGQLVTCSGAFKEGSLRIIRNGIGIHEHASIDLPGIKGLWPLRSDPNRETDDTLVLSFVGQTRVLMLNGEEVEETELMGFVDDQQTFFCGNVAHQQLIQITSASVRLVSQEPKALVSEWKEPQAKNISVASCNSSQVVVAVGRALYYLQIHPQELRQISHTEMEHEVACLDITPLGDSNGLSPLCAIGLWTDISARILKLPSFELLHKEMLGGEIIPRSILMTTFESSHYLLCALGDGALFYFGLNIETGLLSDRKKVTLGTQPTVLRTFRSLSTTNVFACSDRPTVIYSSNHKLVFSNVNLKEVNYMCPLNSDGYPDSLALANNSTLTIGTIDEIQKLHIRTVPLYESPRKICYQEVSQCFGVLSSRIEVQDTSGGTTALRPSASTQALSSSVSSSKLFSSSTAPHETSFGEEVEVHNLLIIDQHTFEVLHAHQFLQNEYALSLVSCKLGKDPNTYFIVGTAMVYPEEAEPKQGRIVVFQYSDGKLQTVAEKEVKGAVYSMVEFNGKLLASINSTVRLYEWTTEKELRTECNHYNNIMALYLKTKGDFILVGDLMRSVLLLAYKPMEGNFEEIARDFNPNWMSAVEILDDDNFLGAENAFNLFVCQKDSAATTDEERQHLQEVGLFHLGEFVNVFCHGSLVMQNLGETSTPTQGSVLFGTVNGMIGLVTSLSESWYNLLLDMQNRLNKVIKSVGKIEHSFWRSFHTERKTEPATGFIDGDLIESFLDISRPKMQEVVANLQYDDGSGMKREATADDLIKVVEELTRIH

[6] = Stability of the compound in bicine buffer at pH 8.8 assessed as parent compound remaining at 100 uM measured after 24 hrs by HPLC analysis; assay type: physicochemical; details: read-out: Stability; summary of the method: as §2
[7] = biological target: Protein cereblon/Eukaryotic peptide chain release factor GTP-binding subunit ERF3A (Homo sapiens) (UniProt Q96SW2+P15170); experiment: Protac activity at CRBN/GSPT1 in human MV4-11 cells assessed as induction of GSPT1 degradation at 1 to 10 uM measured after 24 hrs by Western blot analysis; assay type: cell-based; details: dose 1-10 µM
Chain of Protein cereblon/Eukaryotic peptide chain release factor GTP-binding subunit ERF3A (Homo sapiens) (P15170 whole entry, looked up): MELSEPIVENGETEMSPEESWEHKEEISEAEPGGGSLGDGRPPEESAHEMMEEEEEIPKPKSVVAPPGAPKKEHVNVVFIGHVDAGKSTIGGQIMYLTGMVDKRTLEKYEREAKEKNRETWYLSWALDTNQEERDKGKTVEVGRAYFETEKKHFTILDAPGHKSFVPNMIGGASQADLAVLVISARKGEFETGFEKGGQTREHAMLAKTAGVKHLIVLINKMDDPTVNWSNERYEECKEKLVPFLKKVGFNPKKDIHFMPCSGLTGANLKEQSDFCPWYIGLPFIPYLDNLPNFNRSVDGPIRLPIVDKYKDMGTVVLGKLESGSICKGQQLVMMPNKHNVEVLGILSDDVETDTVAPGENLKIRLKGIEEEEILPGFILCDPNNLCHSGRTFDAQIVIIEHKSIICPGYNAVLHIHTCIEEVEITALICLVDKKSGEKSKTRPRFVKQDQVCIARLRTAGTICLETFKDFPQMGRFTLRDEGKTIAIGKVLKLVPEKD
Chain of Protein cereblon/Eukaryotic peptide chain release factor GTP-binding subunit ERF3A (Homo sapiens) (Q96SW2 whole entry, looked up): as the sequence (Q96SW2 whole entry) above

[8] = Stability of the compound in potassium phosphate buffer at pH 7.4 assessed as parent compound remaining at 100 uM measured after 24 hrs by HPLC analysis; assay type: physicochemical; details: read-out: Stability; summary of the method: as §2
[9] = biological target: Cereblon/Ikaros (Homo sapiens) (UniProt Q96SW2+Q13422); experiment: Protac activity at CRBN/IKZF1 in human MV4-11 cells assessed as induction of IKZF1 degradation at 1 to 10 uM measured after 24 hrs by Western blot analysis; assay type: cell-based; details: dose 1-10 µM
[10] = biological target: Protein cereblon/Zinc finger protein Aiolos (Homo sapiens) (UniProt Q96SW2+Q9UKT9); experiment: Protac activity at CRBN/IKZF3 in human MV4-11 cells assessed as induction of IKZF3 degradation at 1 to 10 uM measured after 24 hrs by Western blot analysis; assay type: cell-based; details: dose 1-10 µM
Chain of Protein cereblon/Zinc finger protein Aiolos (Homo sapiens) (Q96SW2 whole entry, looked up): as the sequence (Q96SW2 whole entry) above
Chain of Protein cereblon/Zinc finger protein Aiolos (Homo sapiens) (Q9UKT9 whole entry, looked up): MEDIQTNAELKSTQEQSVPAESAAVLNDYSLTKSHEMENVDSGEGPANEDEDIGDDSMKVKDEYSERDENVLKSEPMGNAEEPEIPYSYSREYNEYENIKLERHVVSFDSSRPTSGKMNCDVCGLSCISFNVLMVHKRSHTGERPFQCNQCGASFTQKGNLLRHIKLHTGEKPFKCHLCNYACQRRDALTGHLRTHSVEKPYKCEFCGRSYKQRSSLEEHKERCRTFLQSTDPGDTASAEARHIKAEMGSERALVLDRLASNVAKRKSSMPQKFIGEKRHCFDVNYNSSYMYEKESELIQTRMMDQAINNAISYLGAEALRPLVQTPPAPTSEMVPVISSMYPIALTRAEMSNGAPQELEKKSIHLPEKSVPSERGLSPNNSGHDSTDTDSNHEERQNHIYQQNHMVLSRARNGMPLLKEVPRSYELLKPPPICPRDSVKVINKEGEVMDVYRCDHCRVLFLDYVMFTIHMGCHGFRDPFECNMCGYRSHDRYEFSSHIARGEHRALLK

[11] = system: MV4-11; experiment: Induction of apoptosis in human MV4-11 cells assessed as early apoptotic cells at 10 uM measured after 48 hrs by Annexin V-FITC staining based flow cytometry (reference value: 0%); assay type: functional
[12] = system: MV4-11; experiment: Induction of apoptosis in human MV4-11 cells assessed as viable cells at 0.01 uM measured after 48 hrs by Annexin V-FITC staining based flow cytometry (reference value: 98.7%); assay type: functional; details: read-out: Activity
[13] = system: MV4-11; experiment: Induction of apoptosis in human MV4-11 cells assessed as necrotic cells at 10 uM measured after 48 hrs by Annexin V-FITC staining based flow cytometry (reference value: 0.86%); assay type: functional
[14] = system: MV4-11; experiment: Induction of apoptosis in human MV4-11 cells assessed as late apoptotic cells at 0.01 uM measured after 48 hrs by Annexin V-FITC staining based flow cytometry (reference value: 0.42%); assay type: functional
[15] = system: MV4-11; experiment: Induction of apoptosis in human MV4-11 cells assessed as early apoptotic cells at 0.1 uM measured after 48 hrs by Annexin V-FITC staining based flow cytometry (reference value: 0%); assay type: functional
[16] = system: MV4-11; experiment: Antiproliferative activity at human MV4-11 cells assessed as reduction in cell viability measured after 72 hrs by Alamar blue dye based analysis; assay type: functional; details: MV4-11, 72 h; summary of the method: as §1
[17] = system: MV4-11; experiment: Induction of cell cycle arrest in human MV4-11 cells assessed as decrease in accumulation of cells at S phase at 0.01 to 10 uM incubated for 48 hrs by PI staining based flow cytometry analysis; assay type: functional; details: dose 0.01-10 µM
Summary of the method: (§3)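 Cell-cycle distribution determined by flow cytometry (Attune) in MV4;11 cells seeded in 6-well plates and treated with the indicated concentrations for 48 h.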

[18] = system: MV4-11; experiment: Induction of apoptosis in human MV4-11 cells assessed as early apoptotic cells at 0.01 uM measured after 48 hrs by Annexin V-FITC staining based flow cytometry (reference value: 0%); assay type: functional
[19] = system: MV4-11; experiment: Induction of apoptosis in human MV4-11 cells assessed as viable cells at 0.1 uM measured after 48 hrs by Annexin V-FITC staining based flow cytometry (reference value: 98.7%); assay type: functional; details: read-out: Activity
[20] = system: MV4-11; experiment: Induction of cell cycle arrest in human MV4-11 cells assessed as accumulation of cells at G1 phase at 0.01 to 10 uM incubated for 48 hrs by PI staining based flow cytometry analysis; assay type: functional; details: dose 0.01-10 µM; summary of the method: as §3
[21] = system: MV4-11; experiment: Induction of apoptosis in human MV4-11 cells assessed as late apoptotic cells at 1 uM measured after 48 hrs by Annexin V-FITC staining based flow cytometry (reference value: 0.42%); assay type: functional
[22] = system: MV4-11; experiment: Induction of apoptosis in human MV4-11 cells assessed as caspase 3 cleavage at 0.01 to 10 nM; assay type: functional, cell-based; details: MV4-11, dose upper 10.0 µM, in the assay text read “0.01 to 10 uM” for “0.01 to 10 nM”
Summary of the method: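 MV4;11 cells treated with the indicated concentrations for 24 h, or for the indicated times. […] Blocked in 5% BSA/TBST; anti-caspase 3 and anti-β-actin overnight in the cold, HRP secondary 1 h at room temperature; ECL detection of full-length and cleaved caspase 3.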

[23] = system: MV4-11; experiment: Induction of apoptosis in human MV4-11 cells assessed as viable cells at 10 uM measured after 48 hrs by Annexin V-FITC staining based flow cytometry (reference value: 98.7%); assay type: functional; details: read-out: Activity
[24] = system: MV4-11; experiment: Induction of apoptosis in human MV4-11 cells assessed as necrotic cells at 1 uM measured after 48 hrs by Annexin V-FITC staining based flow cytometry (reference value: 0.86%); assay type: functional
[25] = system: MV4-11; experiment: Induction of apoptosis in human MV4-11 cells assessed as late apoptotic cells at 0.1 uM measured after 48 hrs by Annexin V-FITC staining based flow cytometry (reference value: 0.42%); assay type: functional
[26] = system: MV4-11; experiment: Induction of apoptosis in human MV4-11 cells assessed as viable cells at 1 uM measured after 48 hrs by Annexin V-FITC staining based flow cytometry (reference value: 98.7%); assay type: functional; details: read-out: Activity
[27] = system: MV4-11; experiment: Induction of apoptosis in human MV4-11 cells assessed as necrotic cells at 0.1 uM measured after 48 hrs by Annexin V-FITC staining based flow cytometry (reference value: 0.86%); assay type: functional
[28] = system: MV4-11; experiment: Induction of apoptosis in human MV4-11 cells assessed as necrotic cells at 0.01 uM measured after 48 hrs by Annexin V-FITC staining based flow cytometry (reference value: 0.86%); assay type: functional
[29] = system: MV4-11; experiment: Induction of apoptosis in human MV4-11 cells assessed as late apoptotic cells at 10 uM measured after 48 hrs by Annexin V-FITC staining based flow cytometry (reference value: 0.42%); assay type: functional
[30] = system: MV4-11; experiment: Induction of apoptosis in human MV4-11 cells assessed as early apoptotic cells at 1 uM measured after 48 hrs by Annexin V-FITC staining based flow cytometry (reference value: 0%); assay type: functional
[31] = Stability of the compound in bicine buffer at pH 8.8 assessed as parent compound remaining at 100 uM measured after 2 hrs by HPLC analysis; assay type: physicochemical; details: read-out: Stability
Summary of the method: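 Incubated in pH 8.8 buffer; percent parent remaining reported after 2 h.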

[32] = biological target: Protein cereblon/Bromodomain-containing protein 4 (Homo sapiens) (UniProt O60885+Q96SW2); experiment: Protac activity at CRBN/BRD4 in human MV4-11 cells assessed as degradation of BRD4 at 0.01 to 1 uM incubated for 24 hrs; assay type: cell-based; details: dose 0.01-1 µM
Chain of Protein cereblon/Bromodomain-containing protein 4 (Homo sapiens) (Q96SW2 whole entry, looked up, other chains not shown): as the sequence (Q96SW2 whole entry) above

| SMILES | remaining at 24 h, 100 µM [2] | remaining at 0.5 h [3] | remaining at 4 h [4] | Kd [5] | remaining at 24 h, 100 µM [6] | Activity [7] | remaining at 24 h, 100 µM [8] | Activity [9] | Activity [10] | other results |
| --- | --- | --- | --- | --- | --- | --- | --- | --- | --- | --- |
| Cc1c(OCC(=O)N2CCCCC2)cccc1N1CCC(=O)NC1=O | > 99% | 85% | 81% | 1100 nM | 95% | inactive | > 99% | inactive | inactive | Activity [1]: inactive |
| CC(=O)NCCC#Cc1cccc(N2CCC(=O)NC2=O)c1C | > 99% | 90% | 102% | 630 nM | 90% | inactive | > 99% | inactive | inactive | – |
| Cc1c(OCC(=O)OC(C)(C)C)cccc1N1CCC(=O)NC1=O | – | – | – | 1200 nM | – | – | – | – | – | – |
| CC(C)(C)OC(=O)NCC#Cc1cccc(N2CCC(=O)NC2=O)c1 | – | – | – | 530 nM | – | – | – | – | – | – |
| CCNC(=O)COc1cccc(N2CCC(=O)NC2=O)c1C | > 99% | 100% | 88% | 2140 nM | 95% | inactive | > 99% | inactive | inactive | – |
| Cc1sc2c(c1C)C(c1ccc(Cl)cc1)=N[C@@H](CC(=O)NC1CCN(C(=O)COc3cccc(N4CCC(=O)NC4=O)c3C)CC1)c1nnc(C)n1-2 | – | – | – | – | – | – | – | – | – | Activity [11]: 5.77%; viability at 0.01 µM [12]: 77.2%; Activity [13]: 16.9%; Activity [14]: 13.4%; Activity [15]: 1.13%; IC50 [16]: 1.1 nM; Activity [17]: Active; Activity [18]: 0.32%; viability at 0.1 µM [19]: 17.1%; Activity [20]: Active; Activity [21]: 43.6%; Activity [22]: Active; viability at 10 µM [23]: 3.88%; Activity [24]: 48.7%; Activity [25]: 42.3%; viability at 1 µM [26]: 7.3%; Activity [27]: 39.4%; Activity [28]: 9.13%; Activity [29]: 88.7%; Activity [30]: 0.49% |
| Cc1c(C#CCNC(=O)OC(C)(C)C)cccc1N1CCC(=O)NC1=O | > 99% | 87% | 97% | – | 93% | inactive | > 99% | inactive | inactive | – |
| Nc1cccc2c1CN(C1CCC(=O)NC1=O)C2=O (stereo not given) [LENALIDOMIDE] | > 99% | 89% | 62% | – | – | – | 39% | – | – | remaining at 2 h, 100 µM [31]: 20% |
| Cc1sc2c(c1C)C(c1ccc(Cl)cc1)=N[C@@H](CC(=O)NC1CCN(C(=O)COc3cccc(N4CCC(=O)N(C)C4=O)c3C)CC1)c1nnc(C)n1-2 | – | – | – | – | – | – | – | – | – | Activity [32]: inactive |
| Cc1ccccc1N1CCC(=O)NC1=O | – | – | – | 1240 nM | – | – | – | – | – | – |
